These results are taken from ChEMBL document CHEMBL3817745, “Structure-Activity Relationship for the 4(3H)-Quinazolinone Antibacterials” (J Med Chem, 2016).

Bounds are passed on as bounds.

As a reminder, the MIC is the lowest concentration found to suppress growth.

Common to all, as to type: functional
Assay [1] relates to Pseudomonas aeruginosa. The assay can be described thus: Antibacterial activity against Pseudomonas aeruginosa […] incubated for 16 to 20 hrs by microdilution method. The method, boiled down: (§1)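 CLSI broth microdilution. 2-fold serial dilutions were made in cation-adjusted Mueller–Hinton broth, with 5% lysed horse blood added for Streptococcus strains, in triplicate. Inoculum 5×10^5 CFU/mL. Plates incubated 36 °C for 16–20 h. MIC taken as the lowest concentration visibly inhibiting growth.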
(In broth dilution the organism is exposed to a series of concentrations in liquid medium.)

Assay [2] has as its system Klebsiella pneumoniae. The assay can be described thus: Antibacterial activity against Klebsiella pneumoniae ATCC 700603 incubated for 16 to 20 hrs by microdilution method. The method in brief:
as §1

The subject of assay [3] is Escherichia coli. The assay can be described thus: Antibacterial activity against Escherichia coli ATCC 25922 incubated for 16 to 20 hrs by microdilution method. The method in brief: as §1
In assay [4] the test system is Acinetobacter baumannii. In words: Antibacterial activity against Acinetobacter baumannii ATCC 17961 incubated for 16 to 20 hrs by microdilution method. The method in brief:
as §1

The subject of assay [5] is Enterococcus faecium. In words: Antibacterial activity against Enterococcus faecium NCTC 7171 incubated for 16 to 20 hrs by microdilution method. The method in brief:
as §1

Assay [6] deals with Klebsiella aerogenes. The assay can be described thus: Antibacterial activity against Enterobacter aerogenes ATCC 35029 incubated for 16 to 20 hrs by microdilution method. The method, boiled down:
as §1

On to `CC(=O)Oc1cccc(-n2c(/C=C/c3ccc([N+](=O)[O-])cc3)nc3ccccc3c2=O)c1`, for which the MIC in assay [1] was at least 16 µg/mL; in assay [2] it was at least 16 µg/mL; in assay [3], at least 16 µg/mL; in assay [4], at least 16 µg/mL; in assay [5], at least 8 µg/mL; in assay [6], at least 16 µg/mL.

For `O=c1c2ccccc2nc(/C=C/c2ccc([N+](=O)[O-])cc2)n1-c1cccc(O)c1`, the MIC in assay [1] is at least 16 µg/mL; in assay [2] it was at least 16 µg/mL; in assay [3], at least 16 µg/mL; in assay [4], at least 16 µg/mL; in assay [5], at least 8 µg/mL; in assay [6], at least 16 µg/mL.

Consider `CC(=O)OCC#Cc1ccc(/C=C/c2nc3ccccc3c(=O)n2-c2cccc(C(=O)O)c2)cc1`, for which the MIC was at least 16 µg/mL in assay [1]; at least 16 µg/mL in assay [2]; at least 16 µg/mL in assay [3]; at least 16 µg/mL in assay [4]; at least 8 µg/mL in assay [5]; at least 16 µg/mL in assay [6].

As to `CC(=O)Oc1ccc(-n2c(/C=C/c3ccc([N+](=O)[O-])cc3)nc3ccccc3c2=O)cc1`, the MIC in assay [1] is at least 16 µg/mL; in assay [2] it was at least 16 µg/mL; in assay [3], at least 16 µg/mL; in assay [4], at least 16 µg/mL; in assay [5] it was at least 8 µg/mL; in assay [6], at least 16 µg/mL.

As for `NC(=O)c1cccc(-n2c(/C=C/c3ccc(Cl)cc3)nc3ccncc3c2=O)c1`, the MIC was at least 16 µg/mL in assay [1]; at least 16 µg/mL in assay [2]; at least 16 µg/mL in assay [3]; at least 16 µg/mL in assay [4]; at least 8 µg/mL in assay [5]; at least 16 µg/mL in assay [6].

For the molecule `NC(=O)c1cccc(-n2c(/C=C/c3ccc(F)cc3)nc3ccncc3c2=O)c1`, the MIC in assay [1] was at least 16 µg/mL; in assay [2] it was at least 16 µg/mL; in assay [3], at least 16 µg/mL; in assay [4] it was at least 16 µg/mL; in assay [5], at least 8 µg/mL; in assay [6] it was at least 16 µg/mL.

For `Nc1cccc(-n2c(/C=C/c3ccc(F)cc3)nc3ccccc3c2=O)c1`, the MIC in assay [1] was at least 16 µg/mL; in assay [2], at least 16 µg/mL; in assay [3], at least 16 µg/mL; in assay [4] it was at least 16 µg/mL; in assay [5] it was at least 8 µg/mL; in assay [6], at least 16 µg/mL.

Turning to `O=c1c2cc(Br)ccc2nc(/C=C/c2ccc([N+](=O)[O-])cc2)n1-c1cccc(O)c1`, the MIC in assay [1] was at least 16 µg/mL; in assay [2], at least 16 µg/mL; in assay [3], at least 16 µg/mL; in assay [4] it was at least 16 µg/mL; in assay [5], at least 8 µg/mL; in assay [6], at least 16 µg/mL.

Turning to `CC(=O)OCCCn1c(/C=C/c2ccc(C#N)cc2)nc2ccccc2c1=O`, the MIC was at least 16 µg/mL in assay [1]; at least 16 µg/mL in assay [2]; at least 16 µg/mL in assay [3]; at least 16 µg/mL in assay [4]; at least 8 µg/mL in assay [5]; at least 16 µg/mL in assay [6].

`N#Cc1ccc(/C=C/c2nc3ccccc3c(=O)n2-c2cc[nH]n2)cc1`: the MIC was at least 16 µg/mL in assay [1]; at least 16 µg/mL in assay [2]; at least 16 µg/mL in assay [3]; at least 16 µg/mL in assay [4]; at least 8 µg/mL in assay [5]; at least 16 µg/mL in assay [6].

Take `O=c1c2ccccc2nc(/C=C/c2ccc([N+](=O)[O-])cc2)n1-c1ccc(O)cc1`: the minimal inhibitory concentration (MIC) was at least 16 µg/mL in assay [1]; at least 16 µg/mL in assay [2]; at least 16 µg/mL in assay [3]; at least 16 µg/mL in assay [4]; at least 8 µg/mL in assay [5]; at least 16 µg/mL in assay [6].

`N#Cc1ccc(/C=C/c2nc3ccccc3c(=O)n2-c2cccc([N+](=O)[O-])c2)cc1`: the MIC is at least 16 µg/mL in assay [1]; at least 16 µg/mL in assay [2]; at least 16 µg/mL in assay [3]; at least 16 µg/mL in assay [4]; at least 8 µg/mL in assay [5]; at least 16 µg/mL in assay [6].

As for `O=C(NCCO)c1cccc(-n2c(/C=C/c3ccc(F)cc3)nc3ccccc3c2=O)c1`, the MIC in assay [1] is at least 16 µg/mL; in assay [2], at least 16 µg/mL; in assay [3] it was at least 16 µg/mL; in assay [4], at least 16 µg/mL; in assay [5] it was at least 8 µg/mL; in assay [6] it was at least 16 µg/mL.
